The target in one experiment is T1, Histone deacetylase 8 (Homo sapiens, UniProt Q9BY41).
T1 sequence (Q9BY41 whole entry): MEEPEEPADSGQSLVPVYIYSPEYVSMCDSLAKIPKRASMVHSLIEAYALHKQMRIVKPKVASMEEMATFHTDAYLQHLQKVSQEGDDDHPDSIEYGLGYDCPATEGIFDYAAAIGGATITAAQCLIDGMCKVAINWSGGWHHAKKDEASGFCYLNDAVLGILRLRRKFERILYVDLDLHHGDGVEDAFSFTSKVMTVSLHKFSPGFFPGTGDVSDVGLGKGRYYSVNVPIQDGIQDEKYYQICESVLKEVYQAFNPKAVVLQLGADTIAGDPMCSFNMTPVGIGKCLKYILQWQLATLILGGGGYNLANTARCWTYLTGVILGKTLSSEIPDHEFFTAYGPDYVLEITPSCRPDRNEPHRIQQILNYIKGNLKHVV
The experiment is described as follows: Inhibition of HDAC8 using fluorogenic Boc-Lys (acetyl)-AMC as substrate after 30 mins by fluorescence assay. Summed up:
(§1)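 Enzyme (HeLa nuclear extract or HDAC8, the latter expressed and purified in-house) preincubated 5 min with graded compound concentrations. Substrate added and run for 30 min at 37 °C, then stopped with a trypsin/TSA developer for 20 min at 37 °C. Fluorescence read at ex 390/em 460 nm. Inhibition was taken relative to control wells, IC50 by regression. Mean ± SD of ≥3 determinations.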

The next experiment deals with HCT-116. Nature of the experiment: Antiproliferative activity against human HCT116 cells after 48 hrs by MTT assay. The experiment is classed as functional, cell-based. The following applies: HCT-116, 48 h. (In general: Tetrazolium assays rely on reduction of a dye to a coloured formazan, in cell work by metabolically active cells.)
In the next experiment the test system is MDA-MB-231. Nature of the experiment: Antiproliferative activity against human MDA-MB-231 cells after 48 hrs by MTT assay. The experiment is classed as functional, cell-based. The following applies: MDA-MB-231, 48 h.
The target in a further experiment is Histone deacetylase. Nature of the experiment: Inhibition of HDAC in human HeLa cell nuclear extract using fluorogenic Boc-Lys (acetyl)-AMC as substrate after 30 mins fluorescence assay. The experiment is classed as protein assay. Summed up: as §1
The subject of the next experiment is A549. Nature of the experiment: Antiproliferative activity against human A549 cells after 48 hrs by MTT assay. The experiment is classed as functional, cell-based. As to conditions: A549, 48 h.

Bounds are passed on as bounds.

What is called IC50 is the concentration needed to halve the response being measured. High values mean lower potency, low ones higher potency. Turning to `O=C(COc1ccc(C[C@H](NC(=O)OCc2ccccc2)C(=O)Nc2ccccc2)cc1)NO`, at Histone deacetylase 8, the IC50 was determined as 197 nM.
In the case of `N[C@@H](Cc1ccc(OCC(=O)NO)cc1)C(=O)Nc1ccccc1`, half-maximal inhibition at Histone deacetylase 8 (IC50) required 467 nM.
Regarding `COc1ccc(NC(=O)[C@H](Cc2ccc(OCC(=O)NO)cc2)NC(=O)Cc2ccccc2)cc1`, the IC50 with HCT-116 was over 100000 nM; in the experiment with MDA-MB-231, 22300 nM; at Histone deacetylase, 1230 nM; at Histone deacetylase 8, 63 nM; with A549, over 100000 nM.
Take `COc1ccc(NC(=O)[C@H](Cc2ccc(OCC(=O)NO)cc2)NC(=O)OCc2ccccc2)cc1`: at Histone deacetylase 8, the IC50 worked out at 120 nM.
In the case of `COc1ccc(NC(=O)[C@H](Cc2ccc(OCC(=O)NO)cc2)NC(=O)CCc2ccccc2)cc1`, the IC50 in the experiment with HCT-116 came to 6240 nM; in the experiment with MDA-MB-231, 6590 nM; at Histone deacetylase it was 889 nM; on Histone deacetylase 8, 90 nM; with A549 it was 54600 nM.
For `COc1ccc(NC(=O)[C@H](Cc2ccc(OCC(=O)NO)cc2)NC(=O)c2ccccc2)cc1`, in that order: 1530 nM, 2980 nM, 358 nM, 87 nM and 24000 nM.
For `COc1ccc(NC(=O)[C@H](Cc2ccc(OCC(=O)NO)cc2)NC(=O)CCCc2ccccc2)cc1`, in that order: 57300 nM, 14300 nM, 1320 nM, 86 nM and 97200 nM.
Consider `COc1ccc(NC(=O)[C@H](Cc2ccc(OCC(=O)NO)cc2)NCc2ccccc2)cc1`, for which inhibition against Histone deacetylase 8 was half-maximal at 1180 nM (IC50).
Still for that read-out and setting: for `O=C(COc1ccc(C[C@H](NC(=O)OCc2ccccc2)C(=O)Nc2cccc(Cl)c2)cc1)NO` the value was 213 nM; for `COc1ccc(NC(=O)[C@H](Cc2ccc(OCC(=O)NO)cc2)NCCCc2ccccc2)cc1`, 922 nM; for `COc1ccc(NC(=O)[C@H](Cc2ccc(OCC(=O)NO)cc2)NCCc2ccccc2)cc1`, 660 nM.
The same measure, in the same setting: as for `O=C(COc1ccc(C[C@H](NC(=O)CCc2ccccc2)C(=O)Nc2ccccc2)cc1)NO`, the figure is 151 nM.
On the same count and under the same terms, for `CC(C)(C)OC(=O)N[C@@H](Cc1ccc(OCC(=O)NO)cc1)C(=O)Nc1ccccc1` the value was 227 nM.

Values taken from ChEMBL document CHEMBL1806484, “Design, synthesis and biological evaluation of tyrosine-based hydroxamic acid analogs as novel histone deacetylases (HDACs) inhibitors” (Bioorg Med Chem, 2011).
